APP 5'UTR act: activates APP 5'UTR luciferase reporter; SH-SY5Y APP 5'UTR luciferase reporter, luminescence; zero percent = DMSO vehicle wells; 190,000 tested, 1% active; activation, % at 2 µM;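 active = activation above a set limit, based on mean plus 3 SD of controls, cut at about 140% in these data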
sdo1 growth: compounds rescuing growth of sdo1-depleted yeast, bone marrow failure model | S. cerevisiae sdo1-depleted JHY4D growth rescue, OD600 30 h; hits give high values; pdr5 snq2 efflux-pump mutant strain | z-score at 10 µM | 140,000 tested, 0.21% active;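 active = z-score above 3 at both the 24 hr and the 30 hr optical density reads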
STAT1 act: activators of IFN-gamma induced STAT1 signaling; NIH 3T3 STAT1-luciferase reporter, luminescence; 100% = IFN-gamma alone, no compound; 200,000 tested, 2.6% active; activation (% of control), % at 5.5 µM;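 active = activation above the screen-wide mean activation plus 3 SD, cut at about 130% in these data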
FLuc stim CS: affects firefly luciferase, flagging false hits in luciferase stimulation screens; P08659; ATPlite luciferase biochemical, luminescence, 10 min; 0 = ATP-free wells, 1 = DMSO control; activation factor at 10 µM; 200,000 tested, under 10 active; AID 1027;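 active = luciferase activation factor, scaled between plate controls, of at least 2 with compound at 10 µM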
Target sequence (P08659 whole entry, looked up): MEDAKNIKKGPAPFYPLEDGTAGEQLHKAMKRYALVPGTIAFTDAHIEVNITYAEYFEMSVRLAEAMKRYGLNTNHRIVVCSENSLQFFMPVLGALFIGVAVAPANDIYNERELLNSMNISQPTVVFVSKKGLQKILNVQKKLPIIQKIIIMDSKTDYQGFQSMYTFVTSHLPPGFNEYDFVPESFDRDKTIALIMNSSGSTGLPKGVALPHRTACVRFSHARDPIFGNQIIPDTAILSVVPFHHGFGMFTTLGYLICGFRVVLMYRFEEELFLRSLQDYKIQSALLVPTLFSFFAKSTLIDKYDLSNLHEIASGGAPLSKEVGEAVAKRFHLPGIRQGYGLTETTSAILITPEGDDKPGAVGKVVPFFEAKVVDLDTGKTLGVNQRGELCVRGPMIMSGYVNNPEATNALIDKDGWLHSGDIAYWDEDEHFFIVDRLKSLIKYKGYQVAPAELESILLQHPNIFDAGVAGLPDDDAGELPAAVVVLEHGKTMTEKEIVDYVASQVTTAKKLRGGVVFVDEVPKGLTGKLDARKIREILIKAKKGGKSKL
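Material: luciferase plus luciferin reagent, cell-free. Medium: PBS buffer for ATP. Also added: ATP substrate, dispensed from a 10.24 µM working solution in PBS. Doses: test compounds dosed from 2 mM stocks in 100% DMSO. Incubation: 10 min post-reagent at room temperature. Technique: light output (luminescence). Read-out basis: luminescence gain marking luciferase activators.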
FLuc inh counter: counter-screen for luciferase assay inhibitors: firefly luciferase inhibition; ATPLite firefly luciferase biochemical luminescence, 10 min; inhibition, % at 10 µM; 200,000 tested, 1.5% active;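 active = inhibition above about 50% when tested at 10 µM, limit read from the data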
NF-kB expr up: NF-kB expression increase, human neuronal cells. 190,000 tested, 1.6% active. AID 1239. NF-kB reporter expression; hits give high values. fold change at 12.5 µM; in the data active = fold change above about 3.3
Hits are given with their value; i = inactive; nt = no result shown. Sampled rows, rich in hits. Any-hit rate of the full collection: about 4.3%.

SMILES	APP 5'UTR act	sdo1 growth	STAT1 act	FLuc stim CS	FLuc inh counter	NF-kB expr up
O=C(N/N=C/C(Br)=C\c1ccccc1)c1ccc2nc[nH]c2c1	i	i	i	i	i	i
Cc1cc(NS(=O)(=O)c2ccc(NC(=O)c3ccc(Br)o3)cc2)nc(C)n1	i	nt	i	i	i	i
c1cncc(-c2nnc(-c3cccs3)o2)c1	i	i	i	i	i	i
CCC(C)NC(=O)Nc1ccc(C)cc1C (stereo unspecified)	i	nt	i	i	i	i
C#Cc1ccc([C@@H]2C=C(C(=O)N3CCN(Cc4ccc5c(c4)OCO5)CC3)O[C@H](OCC)[C@H]2CCCO)cc1	i	nt	i	i	i	i
CCOc1ccc(N=Cc2c(C)[nH]n(-c3nc4ccccc4[nH]3)c2=O)cc1	i	i	i	i	70	i
CNC(=O)Nc1ccc2nc(C)sc2c1	i	nt	i	i	i	i
O=C(Cn1cc(F)c(=O)[nH]c1=O)NCCO	i	nt	i	i	i	i
N#C/C(=C/Nc1ccccc1)c1ccsc1	i	i	i	i	i	i
O=C(C1CC1)N1CCc2cc(Br)cc(S(=O)(=O)NCC3COc4ccccc4O3)c21 (stereo unspecified)	i	i	i	i	i	i
CN(CC(O)CON=C1c2ccccc2-c2ccccc21)S(=O)(=O)c1ccc(Br)cc1 (stereo unspecified)	i	i	i	i	i	i
Cc1cc2c(ncn2C)c(NS(=O)(=O)c2ccc(Cl)cc2)c1C	i	nt	i	i	i	i
O=C(Cn1nnc2ccccc21)NCc1ccccc1	i	i	144	i	i	i
Cc1ccc(/C=N/NC(=O)c2ccoc2C)o1	i	i	132	i	i	i
CN(C1=NS(=O)(=O)c2ccccc21)c1ccc(OC(=O)c2ccncc2)cc1	i	nt	i	i	i	i
CCOc1ccc(-c2nnc(-c3cccs3)o2)cc1	i	i	i	i	65	4.2
CCOc1ccc(C(=O)NCCc2ccccc2)cc1	i	i	i	i	73	3.6
Cc1cc(C)c2c(N)c(C(=O)Nc3nccs3)sc2n1	i	i	i	i	94	i
CSc1ccc(CN2CCCC(CNC(=O)c3ccc(F)cc3)C2)cc1 (stereo unspecified)	i	nt	i	i	i	i
CCOC(=O)/C(C#N)=C\N(C)C	i	i	i	i	i	i
COc1cc(/C=N/Nc2ccc(C(=O)O)cc2)ccc1O	i	nt	i	i	i	i
Cc1ccc(C(=O)Cn2nnc3ccccc32)cc1	i	i	i	i	i	3.3
Cc1[nH]c2ccccc2c1C1(O)C(=O)N(Cc2ccc3c(c2)OCO3)c2ccccc21 (stereo unspecified)	i	i	i	i	i	3.3
O=C(C1Cc2ccccc2CN1S(=O)(=O)c1cccs1)N1CCCCC1 (stereo unspecified)	i	i	i	i	i	i
COc1ccc2nc(NC(=O)c3ccc(-n4nc(C)cc4C)cc3)sc2c1	i	i	i	i	i	i
SMILES	APP 5'UTR act	sdo1 growth	STAT1 act	FLuc stim CS	FLuc inh counter	NF-kB expr up
COc1ccc(NC(=O)C(=S)N2CCCC2)cc1	i	nt	i	i	i	i
Cc1c(/C=C/C(=O)c2ccc(Cl)s2)cnn1C	i	i	i	i	62	i
NC(=O)c1c(NC(=S)Nc2ccccc2)sc2c1CCCC2	i	nt	131.7	i	i	i
Cc1ccc2[nH]c(-c3cccc(F)c3)cc(=O)c2c1	i	i	i	i	i	3.8
CCOC(=O)Cn1c(CN2CC(C)OC(C)C2)nc2c1c(=O)n(C)c(=O)n2C (stereo unspecified)	i	i	i	i	i	i
COc1ccc(C(=O)Nc2ccc(-c3cn4ccsc4n3)cc2)cc1S(=O)(=O)N1CCOCC1	i	i	i	i	i	i
Cc1ccc(OCc2nc(-c3ccccn3)no2)cc1	139	i	i	i	i	5.1
CCn1c2ccccc2c2cc(Nc3cc(C)nc4ncnn34)ccc21	i	i	i	i	i	4.4
Cc1ccc(/C=N/NC(=O)C(=O)N/N=C/c2ccc(C)o2)o1	i	nt	i	i	i	i
Cc1cc(C(=O)N2CCc3c([nH]c4ccccc34)C2c2cccc(Cl)c2)nn1C (stereo unspecified)	i	nt	i	i	i	i
COc1cc(C2NC(=O)NC(c3ccccc3)=C2C(C)=O)c(Cl)cc1OCC(=O)O (stereo unspecified)	199	nt	i	i	i	i
O=c1[nH]c(=O)c2nc(-c3ccc(Cl)cc3)cnc2[nH]1	i	nt	i	i	i	i
CCN(CC)S(=O)(=O)c1cccc(C(=O)N/N=C(\C)c2cccs2)c1	i	nt	129	i	i	i
COc1ccc(/C=N/n2c(N)nc3ccccc32)cc1OC	i	i	i	i	60	i
Cc1nc(NC(=O)c2ccc(Br)s2)sc1C(=O)N(C)C	i	i	138	i	i	i
Cc1nc(N)nc(N)c1/C=C/C(C)(C)c1ccc(Cl)cc1	i	nt	i	i	i	i
CCOc1ccc(OCCn2nnc3ccccc3c2=O)cc1	i	nt	i	i	i	4.6
O=C(NC(=S)Nc1ccc(N2CCCCC2)cc1)c1cccs1	136.2	i	148.3	i	i	i
O=C(NC(=S)N1CCN(Cc2ccccc2)CC1)c1ccco1	i	nt	i	i	i	i
O=C(Nc1ccc(Cl)cc1)Nc1ccccc1C(=O)O	i	nt	i	i	90	4.5
Oc1[nH]c2ccccc2c1/C=N/c1nccs1	i	i	i	i	i	i
Cc1ccc(C(=O)O/N=C(\N)c2cccc([N+](=O)[O-])c2)cc1	158	i	147	i	96	3.8
Cc1cc(C(=O)CSc2nc3ccccc3[nH]2)c(C)n1CC1CCCO1 (stereo unspecified)	189	i	i	i	i	i
Cc1cc(SC(C)C(=O)Nc2ncc(Cl)cc2Cl)nc2ccccc12 (stereo unspecified)	i	i	i	i	i	3.4
Brc1ccc(-c2nc(N/N=C/c3cccnc3)c3ccccc3n2)cc1	i	i	i	i	96	i
SMILES	APP 5'UTR act	sdo1 growth	STAT1 act	FLuc stim CS	FLuc inh counter	NF-kB expr up
Cc1ccc2nc(NC(=O)c3ccc(-c4nc5ccccc5s4)s3)sc2c1	i	i	i	i	i	i
O=C(C1COc2ccccc2O1)N1CCc2ccccc21 (stereo unspecified)	i	i	131	i	i	i
Cc1cccn2cc(-c3ccc(F)cc3)cc12	i	nt	i	i	i	i
COC(=O)c1ccc(Sc2nnnn2-c2ccccc2)c([N+](=O)[O-])c1	i	i	i	i	i	4
O=C(O)c1cccc(NC(=O)c2ccc3c(c2)C(=O)N(CC2CCCO2)C3=O)c1 (stereo unspecified)	i	i	i	i	50.9	i
Cc1cc(Cl)ccc1NC(=S)N1CCN(C(=O)C2CCCO2)CC1 (stereo unspecified)	i	i	i	i	i	i
Fc1ccc(-c2cn3cc(C(F)(F)F)cc(Cl)c3n2)cc1	167.9	i	139.0	i	i	7.29
C/C(=N/NC(=O)c1ccccc1)c1ccc(NC(=O)C(F)(F)F)cc1	i	nt	i	i	i	i
Cc1csc(NC(=O)c2cc3c(s2)-c2ccccc2OC3)n1	i	i	139	i	i	i
